{"source": "ChEMBL document CHEMBL1287652", "about": "“QSAR modeling, synthesis and bioassay of diverse leukemia RPMI-8226 cell line active agents” (2010)", "type_in_all_cases": "functional", "key": {"MDA-MB-231": {"system": "MDA-MB-231", "test": "Antitumor activity against human MDA-MB-231 cells after 48 hrs by sulforhodamine B assay", "conditions": "MDA-MB-231, 48 h", "in_short": "(§1)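 Cells were grown in RPMI-1640 with 5% FBS and 2 mM L-glutamine, plated at 5000–40,000 cells/well, and preincubated for 24 h. A time-zero plate was TCA-fixed. Compounds were added from DMSO stock at five concentrations for 48 h at 37 °C. Cells were fixed with TCA (adherent 10%, suspension 16%) and stained with SRB, and A515 was read. GI50 and TGI were calculated from Tz, control and test absorbances.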"}, "SK-MEL-5": {"system": "SK-MEL-5", "test": "Antitumor activity against human SK-MEL-5 cells after 48 hrs by sulforhodamine B assay", "conditions": "SK-MEL-5, 48 h", "in_short": "(§2)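 Cells were cultured in RPMI-1640 (5% FBS, 2 mM L-glutamine), pre-incubated for 24 h with time-zero plates TCA-fixed, then exposed for 48 h to five serial dilutions. The SRB read-out at 515 nm used time-zero, control and test absorbances. GI50 solves [(Ti−Tz)/(C−Tz)]×100 = 50 (net protein increase). TGI is the concentration giving 100% growth inhibition.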"}, "OVCAR-5": {"system": "OVCAR-5", "test": "Antitumor activity against human OVCAR5 cells after 48 hrs by sulforhodamine B assay", "conditions": "OVCAR-5, 48 h", "in_short": "as §2"}, "MCF7": {"system": "MCF7", "test": "Antitumor activity against human MCF7 cells after 48 hrs by sulforhodamine B assay", "conditions": "MCF7, 48 h", "in_short": "as §1"}, "A549": {"system": "A549", "test": "Antitumor activity against human A549 cells after 48 hrs by sulforhodamine B assay", "conditions": "A549, 48 h", "in_short": "as §1"}, "NCI-H460": {"system": "NCI-H460", "test": "Antitumor activity against human NCI-H460 cells after 48 hrs by sulforhodamine B assay", "conditions": "NCI-H460, 48 h", "in_short": "as §2"}, "ACHN": {"system": "ACHN", "test": "Antitumor activity against human ACHN cells after 48 hrs by sulforhodamine B assay", "in_short": "as §1"}, "NCI-H522": {"system": "NCI-H522", "test": "Antitumor activity against human NCI-H522 cells after 48 hrs by sulforhodamine B assay", "conditions": "NCI-H522, 48 h", "in_short": "as §2"}, "SK-MEL-2": {"system": "SK-MEL-2", "test": "Antitumor activity against human SK-MEL-2 cells after 48 hrs by sulforhodamine B assay", "conditions": "SK-MEL-2, 48 h", "in_short": "as §2"}, "HCT-15": {"system": "HCT-15", "test": "Antitumor activity against human HCT15 cells after 48 hrs by sulforhodamine B assay", "conditions": "HCT-15, 48 h", "in_short": "as §1"}, "CCRF-CEM": {"system": "CCRF-CEM", "test": "Antitumor activity against human CCRF-CEM cells after 48 hrs by sulforhodamine B assay", "in_short": "as §1"}, "NCI-H23": {"system": "NCI-H23", "test": "Antitumor activity against human NCI-H23 cells after 48 hrs by sulforhodamine B assay", "conditions": "NCI-H23, 48 h", "in_short": "as §2"}, "OVCAR-8": {"system": "OVCAR-8", "test": "Antitumor activity against human OVCAR8 cells after 48 hrs by sulforhodamine B assay", "conditions": "OVCAR-8, 48 h", "in_short": "as §2"}, "LOX IMVI": {"system": "LOX IMVI", "test": "Antitumor activity against human LOXIMVI cells after 48 hrs by sulforhodamine B assay", "in_short": "as §1"}, "TK-10": {"system": "TK-10", "test": "Antitumor activity against human TK10 cells after 48 hrs by sulforhodamine B assay", "conditions": "TK-10, 48 h", "in_short": "(§3)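 Cells grown in RPMI-1640 with 5% FBS and 2 mM glutamine, plated and preincubated 24 h; time-zero plates TCA-fixed. Five-level serial dilutions added, 48 h at 37 °C. TCA fixation, SRB staining, absorbance 515 nm. GI50 derived from [(Ti−Tz)/(C−Tz)]×100 = 50; TGI is concentration giving 100% growth inhibition.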"}, "CAKI-1": {"system": "CAKI-1", "test": "Antitumor activity against human Caki1 cells after 48 hrs by sulforhodamine B assay", "conditions": "CAKI-1, 48 h", "in_short": "as §1"}, "SR": {"system": "SR", "test": "Antitumor activity against human SR cells after 48 hrs by sulforhodamine B assay", "in_short": "as §2"}, "SNB-75": {"system": "SNB-75", "test": "Antitumor activity against human SNB75 cells after 48 hrs by sulforhodamine B assay", "conditions": "SNB-75, 48 h", "in_short": "as §2"}, "NCI-H226": {"system": "NCI-H226", "test": "Antitumor activity against human NCI-H226 cells after 48 hrs by sulforhodamine B assay", "conditions": "NCI-H226, 48 h", "in_short": "as §2"}, "HCT-116": {"system": "HCT-116", "test": "Antitumor activity against human HCT116 cells after 48 hrs by sulforhodamine B assay", "conditions": "HCT-116, 48 h", "in_short": "as §1"}, "HOP-62": {"system": "HOP-62", "test": "Antitumor activity against human HOP62 cells after 48 hrs by sulforhodamine B assay", "conditions": "HOP-62, 48 h", "in_short": "as §1"}, "786-0": {"system": "786-0", "test": "Antitumor activity against human 786-0 cells after 48 hrs by sulforhodamine B assay", "conditions": "786-0, 48 h", "in_short": "as §1"}, "SK-OV-3": {"system": "SK-OV-3", "test": "Antitumor activity against human SKOV3 cells after 48 hrs by sulforhodamine B assay", "conditions": "SK-OV-3, 48 h", "in_short": "as §2"}, "T47D": {"system": "T47D", "test": "Antitumor activity against human T47D cells after 48 hrs by sulforhodamine B assay", "in_short": "as §3"}, "Malme-3M": {"system": "Malme-3M", "test": "Antitumor activity against human MALME-3M cells after 48 hrs by sulforhodamine B assay", "in_short": "as §1"}, "COLO 205": {"system": "COLO 205", "test": "Antitumor activity against human COLO205 cells after 48 hrs by sulforhodamine B assay", "conditions": "COLO 205, 48 h", "in_short": "as §1"}, "SF-295": {"system": "SF-295", "test": "Antitumor activity against human SF295 cells after 48 hrs by sulforhodamine B assay", "conditions": "SF-295, 48 h", "in_short": "as §2"}, "UO-31": {"system": "UO-31", "test": "Antitumor activity against human UO31 cells after 48 hrs by sulforhodamine B assay", "conditions": "UO-31, 48 h", "in_short": "as §3"}}, "data": [{"smiles": "COc1ccc(NC(=O)Nc2ccccc2OCCCOc2ccccc2NC(=O)Nc2ccc(OC)cc2)cc1", "values": [{"measurement": "GI50", "setting": "MDA-MB-231", "value": 8.8, "unit": "µM"}, {"measurement": "TGI", "setting": "MDA-MB-231", "value": "> 100", "unit": "µM"}, {"measurement": "GI50", "setting": "SK-MEL-5", "value": "> 100", "unit": "µM"}, {"measurement": "TGI", "setting": "SK-MEL-5", "value": "> 100", "unit": "µM"}, {"measurement": "GI50", "setting": "OVCAR-5", "value": "> 100", "unit": "µM"}, {"measurement": "TGI", "setting": "OVCAR-5", "value": "> 100", "unit": "µM"}, {"measurement": "GI50", "setting": "MCF7", "value": "> 100", "unit": "µM"}, {"measurement": "TGI", "setting": "MCF7", "value": "> 100", "unit": "µM"}, {"measurement": "GI50", "setting": "A549", "value": "> 100", "unit": "µM"}, {"measurement": "TGI", "setting": "A549", "value": "> 100", "unit": "µM"}, {"measurement": "GI50", "setting": "NCI-H460", "value": "> 100", "unit": "µM"}, {"measurement": "TGI", "setting": "NCI-H460", "value": "> 100", "unit": "µM"}, {"measurement": "GI50", "setting": "ACHN", "value": "> 100", "unit": "µM"}, {"measurement": "TGI", "setting": "ACHN", "value": "> 100", "unit": "µM"}, {"measurement": "GI50", "setting": "NCI-H522", "value": "> 100", "unit": "µM"}, {"measurement": "TGI", "setting": "NCI-H522", "value": "> 100", "unit": "µM"}, {"measurement": "GI50", "setting": "SK-MEL-2", "value": "> 100", "unit": "µM"}, {"measurement": "TGI", "setting": "SK-MEL-2", "value": "> 100", "unit": "µM"}, {"measurement": "GI50", "setting": "HCT-15", "value": "> 100", "unit": "µM"}, {"measurement": "TGI", "setting": "HCT-15", "value": "> 100", "unit": "µM"}, {"measurement": "GI50", "setting": "CCRF-CEM", "value": 14.4, "unit": "µM"}, {"measurement": "TGI", "setting": "CCRF-CEM", "value": 78.9, "unit": "µM"}, {"measurement": "GI50", "setting": "NCI-H23", "value": 12.4, "unit": "µM"}, {"measurement": "TGI", "setting": "NCI-H23", "value": "> 100", "unit": "µM"}, {"measurement": "GI50", "setting": "OVCAR-8", "value": 8.9, "unit": "µM"}, {"measurement": "TGI", "setting": "OVCAR-8", "value": "> 100", "unit": "µM"}, {"measurement": "GI50", "setting": "LOX IMVI", "value": "> 100", "unit": "µM"}, {"measurement": "TGI", "setting": "LOX IMVI", "value": "> 100", "unit": "µM"}, {"measurement": "GI50", "setting": "TK-10", "value": 4, "unit": "µM"}, {"measurement": "TGI", "setting": "TK-10", "value": 49.7, "unit": "µM"}, {"measurement": "GI50", "setting": "CAKI-1", "value": "> 100", "unit": "µM"}, {"measurement": "TGI", "setting": "CAKI-1", "value": "> 100", "unit": "µM"}, {"measurement": "GI50", "setting": "SR", "value": 0.2, "unit": "µM"}, {"measurement": "TGI", "setting": "SR", "value": 4, "unit": "µM"}, {"measurement": "GI50", "setting": "SNB-75", "value": 1.5, "unit": "µM"}, {"measurement": "TGI", "setting": "SNB-75", "value": 5.3, "unit": "µM"}, {"measurement": "GI50", "setting": "NCI-H226", "value": "> 100", "unit": "µM"}, {"measurement": "TGI", "setting": "NCI-H226", "value": "> 100", "unit": "µM"}, {"measurement": "GI50", "setting": "HCT-116", "value": 5.3, "unit": "µM"}, {"measurement": "TGI", "setting": "HCT-116", "value": "> 100", "unit": "µM"}, {"measurement": "GI50", "setting": "HOP-62", "value": 3.3, "unit": "µM"}, {"measurement": "TGI", "setting": "HOP-62", "value": 9.4, "unit": "µM"}, {"measurement": "TGI", "setting": "786-0", "value": "> 100", "unit": "µM"}, {"measurement": "GI50", "setting": "SK-OV-3", "value": 5, "unit": "µM"}, {"measurement": "TGI", "setting": "SK-OV-3", "value": "> 100", "unit": "µM"}, {"measurement": "GI50", "setting": "T47D", "value": "> 100", "unit": "µM"}, {"measurement": "TGI", "setting": "T47D", "value": "> 100", "unit": "µM"}, {"measurement": "GI50", "setting": "Malme-3M", "value": 0.3, "unit": "µM"}, {"measurement": "TGI", "setting": "Malme-3M", "value": 5.3, "unit": "µM"}, {"measurement": "GI50", "setting": "COLO 205", "value": 14.3, "unit": "µM"}, {"measurement": "TGI", "setting": "COLO 205", "value": "> 100", "unit": "µM"}, {"measurement": "GI50", "setting": "SF-295", "value": 29.9, "unit": "µM"}, {"measurement": "TGI", "setting": "SF-295", "value": "> 100", "unit": "µM"}, {"measurement": "GI50", "setting": "UO-31", "value": "> 100", "unit": "µM"}, {"measurement": "TGI", "setting": "UO-31", "value": "> 100", "unit": "µM"}]}]}
